Test [1] relates to K562. Briefly: Antiproliferative activity against human K562 cells after 48 hrs by hemocytometric analysis. It is filed as functional, cell-based. The following applies: K562, 48 h. The procedure, abridged: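 K562 cells in RPMI 1640 with 10% FBS at 37 °C/5% CO2, plated at 2 × 10^5 cells/mL. Compounds in DMSO/methanol 1:1, final vehicle 0.5%. Cells counted in a Neubauer hemocytometer after 48 h and expressed as % of untreated control. Triplicate wells, three experiments; IC50 by nonlinear regression.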

The target of test [2] is Tubulin (Sus scrofa, UniProt P02554+P02550). Briefly: Inhibition of pig tubulin polymerization determined after 45 mins at 37 degC by turbidimetric analysis. It is filed as protein assay. The procedure, abridged:
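Microtubule protein (80–90% tubulin with MAPs) from porcine brain, isolated by two cold/warm cycles. Buffer: 20 mM PIPES pH 6.8, 80 mM NaCl, 0.5 mM MgCl2, 1 mM EGTA, 1 mM DTT. Protein at 1.2 mg/mL (about 10 μM tubulin) with 0.6 mM GTP, 1% DMSO, 37 °C.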

The term IC50 denotes the point on the concentration scale where inhibition reaches its midpoint. Read a low IC50 as greater potency in that assay. On to `COc1cc(C(=O)N2c3ccccc3S(=O)(=O)c3ccccc32)cc(OC)c1OC`, for which the values for the IC50 in test [1] and in test [2] were 2.6 µM and 2.46 µM, respectively.
As for `COc1ccc(C(=O)N2c3ccccc3Sc3ccccc32)cc1O`, the IC50 in test [1] stood at 0.21 µM; in test [2], 1.4 µM.
In the case of `N#Cc1ccc2c(c1)Oc1ccccc1N2`, the IC50 in test [1] and in test [2] was more than 10 µM throughout.
As to `COc1ccc(C(=O)N2c3ccccc3S(=O)(=O)c3ccc(Cl)cc32)cc1`, the IC50 in test [1] turned out to be 0.8 µM; in test [2], 1.05 µM.
On the same counts, the results for `COc1cc(C(=O)N2c3ccccc3Oc3ccc(Cl)cc32)cc(OC)c1O` are 4.63 µM and 0.68 µM.
In test [1], `O=C(c1ccccc1)N1c2ccccc2[S+]([O-])c2ccc(Cl)cc21` (stereo unspecified) returned an IC50 of more than 30 µM.
As to `COc1cccc(C(=O)N2c3ccccc3Oc3ccc(Cl)cc32)c1`, the IC50 in test [1] came to 1.38 µM; in test [2] it was 0.65 µM.
On the same counts, the results for `O=C(c1ccc([N+](=O)[O-])cc1)N1c2ccccc2Oc2ccc(Cl)cc21` are more than 80 µM and 5.03 µM.
In test [1], `CC(=O)N1c2ccccc2Oc2ccc(Cl)cc21` displayed an IC50 of more than 30 µM.
Still for that read-out and setting: the result for `COc1ccc(C(=O)N2c3ccccc3Sc3ccccc32)cc1OCc1ccccc1` reads more than 30 µM; that for `O=C(c1ccc(C(F)(F)F)cc1)N1c2ccccc2Oc2ccc(Cl)cc21`, more than 75 µM.
Consider `COc1ccc(CC(=O)N2c3ccccc3Oc3ccccc32)cc1`, for which the figures for the IC50 in test [1] and in test [2] were 4.81 µM and more than 10 µM, respectively.
As to `COc1cc(C(=O)N2c3ccccc3Sc3ccc(Cl)cc32)cc(OC)c1OC`, the IC50 in test [1] is 11 µM; in test [2], more than 10 µM.
In the same order, the values of `COc1ccc(C(=O)N2c3ccccc3Sc3ccc(OC)cc32)cc1` are 0.97 µM and 3.23 µM.
The compound `O=C(c1ccc(Br)cc1)N1c2ccccc2Oc2ccc(Cl)cc21` registered an IC50 in test [1] of more than 25 µM.
On to `COc1ccc(C(=O)N2c3ccccc3Sc3ccc(C(F)(F)F)cc32)cc1`, for which the IC50 in test [1] is 4.6 µM; in test [2], more than 10 µM.
With `N#Cc1ccc2c(c1)Oc1ccccc1N2C(=O)c1ccccc1`, the IC50 in test [1] turned out to be 0.23 µM; in test [2], 1.2 µM.
On the same counts, the results for `COc1cc(C(=O)N2c3ccccc3[S+]([O-])c3ccccc32)cc(OC)c1OC` are 8.03 µM and more than 10 µM.
In the same order, the values of `COc1ccc(C(=O)N2c3ccccc3[S+]([O-])c3ccccc32)cc1` are 0.42 µM and 9.39 µM.
`O=C(c1ccccc1)N1c2ccccc2S(=O)(=O)c2ccccc21` had an IC50 in test [1] of more than 30 µM.
As for `COc1ccc(C(=O)N2c3ccccc3Oc3cccc(C#N)c32)cc1`, the values for the IC50 in test [1] and in test [2] were 0.12 µM and 0.96 µM, respectively.
On the same counts, the results for `Clc1ccc2c(c1)Nc1ccccc1O2` are more than 30 µM and more than 10 µM.
Turning to `COc1ccc(C(=O)CN2c3ccccc3Oc3ccc(Cl)cc32)cc1`, the IC50 in test [1] was more than 20 µM.
For `O=C(c1ccc(Cl)cc1)N1c2ccccc2Oc2ccc(Cl)cc21`, the IC50 was found to be 20 µM in test [1] and 2.42 µM in test [2].
On the same counts, the results for `COc1ccc(C(=O)N2c3ccccc3[S+]([O-])c3ccc(OC)cc32)cc1` (stereo unspecified) are 1.65 µM and 23.31 µM.
Compound `O=C(c1ccccc1)N1c2ccccc2[S+]([O-])c2ccccc21` yielded an IC50 in test [1] of more than 30 µM.
On the same count and under the same terms, the result for `O=C(c1ccccc1)N1c2ccccc2Sc2ccc(Cl)cc21` reads more than 30 µM; that for `c1ccc2c(c1)Nc1ccccc1S2` [PHENOTHIAZINE], more than 100 µM; that for `O=C(c1ccccc1)N1c2ccccc2S(=O)(=O)c2ccc(Cl)cc21`, more than 30 µM.
Still for that read-out and setting: to `O=C(c1ccccc1)N1c2ccccc2Sc2ccccc21` belongs more than 30 µM; to `Clc1ccc2c(c1)Nc1ccccc1S2`, more than 100 µM.
The same measure, in the same setting: the result for `COc1cc(C(=O)N2c3ccccc3Oc3ccc(Cl)cc32)cc(OC)c1OC` reads 24 µM; that for `COc1ccc(CC(=O)N2c3ccccc3Sc3ccc(Cl)cc32)cc1`, 8 µM.
